Results reported in ChEMBL document CHEMBL4270613, “Design, synthesis, biological evaluation and structure-activity relationship of sophoridine derivatives bearing pyrrole or indole scaffold as potential antitumor agents” (Eur J Med Chem, 2018).
pIC50: −log10 of the molar value.

System: HepG2
Assay: Antiproliferative activity against human HepG2 cells after 48 hrs by MTT assay
Type: functional, cell-based
Settings: HepG2, 48 h
Outline: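 HepG2 exposed to compounds for 48 h; MTT readout; camptothecin positive control; IC50 calculated; mean ± SD of three independent experiments, each in triplicate.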

| SMILES | pIC50 |
| --- | --- |
| COc1cccc(Cn2cccc2/C=C2\CC[C@@H]3[C@H]4CCCN5CCC[C@H](CN3C2=O)[C@@H]45)c1 | 4.76 |
| COc1ccc(Br)c(Cn2cccc2/C=C2\CC[C@@H]3[C@H]4CCCN5CCC[C@H](CN3C2=O)[C@@H]45)c1 | 5.02 |
| COc1ccc2c(c1)c(/C=C1\CC[C@@H]3[C@H]4CCCN5CCC[C@H](CN3C1=O)[C@@H]45)cn2Cc1ccc(OCc2ccc(F)cc2)cc1 | 5.51 |
| CC(C)(C)c1ccc(Cn2cccc2/C=C2\CC[C@@H]3[C@H]4CCCN5CCC[C@H](CN3C2=O)[C@@H]45)cc1 | 4.87 |
| O=C1/C(=C/c2cccn2Cc2cccc(Cl)c2)CC[C@@H]2[C@H]3CCCN4CCC[C@H](CN12)[C@@H]34 | 4.78 |
| Cc1cccc(Cn2cccc2/C=C2\CC[C@@H]3[C@H]4CCCN5CCC[C@H](CN3C2=O)[C@@H]45)c1 | 4.74 |
| COc1cc(Cn2cc(/C=C3\CC[C@@H]4[C@H]5CCCN6CCC[C@H](CN4C3=O)[C@@H]56)c3ccccc32)cc(OC)c1 | 5.16 |
| c1ccc(COc2ccc(Cn3ccc4ccccc43)cc2)cc1 | < 4.30 |
| Cn1cccc1/C=C1\CC[C@@H]2[C@H]3CCCN4CCC[C@H](CN2C1=O)[C@@H]34 | < 4.00 |
| O=C1/C(=C/c2cccn2Cc2ccc(Cl)cc2)CC[C@@H]2[C@H]3CCCN4CCC[C@H](CN12)[C@@H]34 | 4.87 |
| O=C1/C(=C/c2cn(Cc3ccc(OCc4ccccc4)cc3)c3ccccc23)CC[C@@H]2[C@H]3CCCN4CCC[C@@H](CN12)[C@@H]34 | 5.00 |
| O=C1/C(=C/c2cn(Cc3ccc(OC(F)(F)F)cc3)c3ccccc23)CC[C@@H]2[C@H]3CCCN4CCC[C@H](CN12)[C@@H]34 | 5.06 |
| Cc1ccc(COc2ccc(Cn3cc(/C=C4\CC[C@@H]5[C@H]6CCCN7CCC[C@H](CN5C4=O)[C@@H]67)c4ccccc43)cc2)cc1 | 5.27 |
| COc1cccc(Cn2cc(/C=C3\CC[C@@H]4[C@H]5CCCN6CCC[C@H](CN4C3=O)[C@@H]56)c3ccccc32)c1 | 5.09 |
| COc1ccc2c(c1)c(/C=C1\CC[C@@H]3[C@H]4CCCN5CCC[C@H](CN3C1=O)[C@@H]45)cn2Cc1ccc(OCc2ccc(C)cc2)cc1 | 5.38 |
| O=C1/C(=C/c2cn(Cc3cccc(Br)c3)c3ccccc23)CC[C@@H]2[C@H]3CCCN4CCC[C@H](CN12)[C@@H]34 | 5.06 |
| O=C1/C(=C/c2cccn2Cc2ccccc2Br)CC[C@@H]2[C@H]3CCCN4CCC[C@H](CN12)[C@@H]34 | 4.87 |
| COc1ccc2c(c1)c(/C=C1\CC[C@@H]3[C@H]4CCCN5CCC[C@H](CN3C1=O)[C@@H]45)cn2Cc1ccc(OCc2ccc(Br)cc2)cc1 | 5.20 |
| Cc1ccc(Cn2cccc2/C=C2\CC[C@@H]3[C@H]4CCCN5CCC[C@H](CN3C2=O)[C@@H]45)cc1 | 4.76 |
| CC(C)(C)c1ccc(Cn2cc(/C=C3\CC[C@@H]4[C@H]5CCCN6CCC[C@H](CN4C3=O)[C@@H]56)c3ccccc32)cc1 | 5.34 |
| O=C1/C(=C/c2cn(Cc3ccc(OCc4ccc(OC(F)(F)F)cc4)cc3)c3ccccc23)CC[C@@H]2[C@H]3CCCN4CCC[C@H](CN12)[C@@H]34 | 5.22 |
| O=C1/C(=C/c2cn(Cc3ccc(OCc4ccc(Cl)cc4)cc3)c3ccccc23)CC[C@@H]2[C@H]3CCCN4CCC[C@H](CN12)[C@@H]34 | 5.21 |
| O=C1/C(=C/c2cn(Cc3ccc(OCc4ccccc4)cc3)c3cc(Cl)ccc23)CC[C@@H]2[C@H]3CCCN4CCC[C@H](CN12)[C@@H]34 | 4.84 |

Continued by rising pIC50, values first:

| pIC50 | SMILES |
| --- | --- |
| 4.53 | O=C1/C(=C/c2cccn2Cc2ccc(F)cc2)CC[C@@H]2[C@H]3CCCN4CCC[C@H](CN12)[C@@H]34 |
| 4.60 | Cc1ccccc1Cn1cccc1/C=C1\CC[C@@H]2[C@H]3CCCN4CCC[C@H](CN2C1=O)[C@@H]34 |
| 4.74 | CC(C)(C)c1cc(Cn2cccc2/C=C2\CC[C@@H]3[C@H]4CCCN5CCC[C@H](CN3C2=O)[C@@H]45)cc(C(C)(C)C)c1 |
| 4.79 | O=C1/C(=C/c2cccn2Cc2ccc3ccccc3c2)CC[C@@H]2[C@H]3CCCN4CCC[C@H](CN12)[C@@H]34 |
| 4.82 | O=C1/C(=C/c2cccc3c2ccn3Cc2ccc(OCc3ccccc3)cc2)CC[C@@H]2[C@H]3CCCN4CCC[C@H](CN12)[C@@H]34 |
| 4.83 | Cc1cc(C)cc(Cn2cccc2/C=C2\CC[C@@H]3[C@H]4CCCN5CCC[C@H](CN3C2=O)[C@@H]45)c1 |
| 4.90 | O=C1/C(=C/c2cccn2Cc2ccc(Br)cc2)CC[C@@H]2[C@H]3CCCN4CCC[C@H](CN12)[C@@H]34 |
| 4.96 | O=C1/C(=C/c2cccn2Cc2ccccc2)CC[C@@H]2[C@H]3CCCN4CCC[C@H](CN12)[C@@H]34 |
| 5.00 | O=C1/C(=C/c2cn(Cc3ccc(OCc4ccc(Br)cc4)cc3)c3ccccc23)CC[C@@H]2[C@H]3CCCN4CCC[C@H](CN12)[C@@H]34 |
| 5.01 | O=C1/C(=C/c2cn(Cc3c(Cl)cccc3Cl)c3ccccc23)CC[C@@H]2[C@H]3CCCN4CCC[C@H](CN12)[C@@H]34 |
| 5.04 | O=C1/C(=C/c2cn(Cc3ccccc3Cl)c3ccccc23)CC[C@@H]2[C@H]3CCCN4CCC[C@H](CN12)[C@@H]34 |
| 5.11 | Cc1ccc2c(c1)c(/C=C1\CC[C@@H]3[C@H]4CCCN5CCC[C@H](CN3C1=O)[C@@H]45)cn2Cc1ccc(OCc2ccccc2)cc1 |
| 5.14 | O=C1/C(=C/c2ccc3c(ccn3Cc3ccc(OCc4ccccc4)cc3)c2)CC[C@@H]2[C@H]3CCCN4CCC[C@H](CN12)[C@@H]34 |
| 5.14 | O=C1/C(=C/c2cccn2Cc2ccc(OCc3ccccc3)cc2)CC[C@@H]2[C@H]3CCCN4CCC[C@H](CN12)[C@@H]34 |
| 5.18 | O=C1/C(=C/c2cn(Cc3ccc(Cl)cc3)c3ccccc23)CC[C@@H]2[C@H]3CCCN4CCC[C@H](CN12)[C@@H]34 |
| 5.22 | CC(C)(C)c1ccc(COc2ccc(Cn3cc(/C=C4\CC[C@@H]5[C@H]6CCCN7CCC[C@H](CN5C4=O)[C@@H]67)c4ccccc43)cc2)cc1 |
| 5.23 | O=C1/C(=C/c2cn(Cc3ccc(Br)cc3)c3ccccc23)CC[C@@H]2[C@H]3CCCN4CCC[C@H](CN12)[C@@H]34 |
| 5.32 | O=C1/C(=C/c2cn(Cc3ccc(OCc4ccc(F)cc4)cc3)c3ccccc23)CC[C@@H]2[C@H]3CCCN4CCC[C@H](CN12)[C@@H]34 |
| 5.40 | O=C1/C(=C/c2cn(Cc3ccc(OCc4ccccc4)cc3)c3ccc(Br)cc23)CC[C@@H]2[C@H]3CCCN4CCC[C@H](CN12)[C@@H]34 |
| 5.51 | O=C1/C(=C/c2cn(Cc3ccc(OCc4ccccc4)cc3)c3ccccc23)CC[C@@H]2[C@H]3CCCN4CCC[C@H](CN12)[C@@H]34 |
